Measured values as given in ChEMBL document CHEMBL3992532, “Structure-Based Design of Macrocyclic Factor XIa Inhibitors: Discovery of the Macrocyclic Amide Linker” (J Med Chem, 2017).
pKi: −log10 of the molar value.

What was measured:
[1] = Volume of distribution at steady state in Beagle dog at 0.2 mg/kg, iv administered as 10 mins infusion or 0.4 mg/kg, po via gavage administered as cassette dose by LC-MS/MS method; assay type: ADME, organism-based, Canis lupus familiaris; settings: in vivo, read-out: Vdss
Summary of the method: (§1)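 Dog PK vehicles as footnoted: iv in 70% PEG 400/20% water/10% ethanol; po either 70% PEG 400/20% TPGS/10% ethanol or the same PEG 400/water/ethanol vehicle used for iv.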

[2] = Half life in dog liver microsomes; assay type: ADME, Canis lupus familiaris, microsome
Coagulation factor XI = Coagulation factor XI (Homo sapiens, UniProt P03951); experiment: Inhibition of human coagulation factor 11a using pyroGlu-Pro-Arg-pNA as substrate after 10 to 120 mins at 37 degC by spectrophotometric method
Sequence of Coagulation factor XI (P03951 19-387 limits assumed): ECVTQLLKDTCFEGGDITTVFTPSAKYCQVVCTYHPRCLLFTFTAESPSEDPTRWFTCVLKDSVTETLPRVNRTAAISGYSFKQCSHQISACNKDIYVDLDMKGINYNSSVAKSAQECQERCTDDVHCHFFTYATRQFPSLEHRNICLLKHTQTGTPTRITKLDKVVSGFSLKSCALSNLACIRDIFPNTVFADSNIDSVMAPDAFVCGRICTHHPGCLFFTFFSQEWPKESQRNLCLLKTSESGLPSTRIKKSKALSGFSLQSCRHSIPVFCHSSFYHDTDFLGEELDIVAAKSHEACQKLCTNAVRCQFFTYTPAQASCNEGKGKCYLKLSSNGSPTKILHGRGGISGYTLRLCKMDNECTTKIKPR
Sequence of Coagulation factor XI (P03951 388-625 limits assumed): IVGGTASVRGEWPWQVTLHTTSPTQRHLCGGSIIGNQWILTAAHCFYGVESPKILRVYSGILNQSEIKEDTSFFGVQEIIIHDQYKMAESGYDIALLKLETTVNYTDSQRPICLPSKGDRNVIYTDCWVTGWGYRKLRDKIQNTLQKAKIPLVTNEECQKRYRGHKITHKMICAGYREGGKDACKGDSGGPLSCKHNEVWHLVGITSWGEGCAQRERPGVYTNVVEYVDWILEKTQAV
Summary of the method: (§2)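 Purified human proteases, 37 °C; reaction started by adding enzyme to substrate (up to 4× Km) ± inhibitor; compound from DMSO, 1% DMSO final except where noted. […] Buffers: FXIa, chymotrypsin, tPA, plasmin, urokinase in 50 mM HEPES pH 7.4, 145 mM NaCl, 5 mM KCl, 0.1% PEG 8000; FXa, thrombin, trypsin, plasma kallikrein, aPC in 100 mM Na phosphate pH 7.4, 200 mM NaCl, 0.5% PEG 8000; FIXa in 50 mM Tris pH 7.4, 100 mM NaCl, 5 mM CaCl2, 0.5% PEG 8000, 2% DMSO.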

Canis familiaris [3] = experiment: Oral bioavailability in Beagle dog at 0.4 mg/kg administered via gavage as cassette dose by LC-MS/MS method; assay type: ADME, organism-based, Canis lupus familiaris; settings: in vivo; summary of the method: as §1
[4] = Half life in Beagle dog at 0.2 mg/kg, iv administered as 10 mins infusion or 0.4 mg/kg, po via gavage administered as cassette dose by LC-MS/MS method; assay type: ADME, organism-based, Canis lupus familiaris; settings: in vivo; summary of the method: as §1
Canis familiaris [5] = experiment: AUC in Beagle dog at 0.4 mg/kg, po administered via gavage as cassette dose by LC-MS/MS method; assay type: ADME, organism-based, Canis lupus familiaris; settings: in vivo; summary of the method: as §1
[6] = molecular target: Vitamin K-dependent protein C (Homo sapiens, UniProt P04070); experiment: Inhibition of human activated protein C using pyroGlu-Pro-Arg-pNA as substrate after 10 to 120 mins at 37 degC by spectrophotometric method; summary of the method: as §2
Sequence of Vitamin K-dependent protein C (P04070 43-197 limits assumed): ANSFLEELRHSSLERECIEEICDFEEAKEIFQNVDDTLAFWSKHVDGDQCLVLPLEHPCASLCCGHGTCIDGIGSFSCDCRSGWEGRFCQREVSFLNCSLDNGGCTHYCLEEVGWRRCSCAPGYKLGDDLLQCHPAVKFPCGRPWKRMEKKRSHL
Sequence of Vitamin K-dependent protein C (P04070 212-461 limits assumed): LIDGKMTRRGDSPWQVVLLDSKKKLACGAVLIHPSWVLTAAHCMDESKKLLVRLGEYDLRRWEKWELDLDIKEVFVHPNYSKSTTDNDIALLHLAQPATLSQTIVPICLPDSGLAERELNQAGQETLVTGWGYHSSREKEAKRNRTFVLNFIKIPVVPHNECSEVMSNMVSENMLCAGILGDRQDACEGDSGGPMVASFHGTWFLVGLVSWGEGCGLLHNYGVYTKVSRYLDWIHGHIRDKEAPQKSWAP

[7] = Protein binding in dog plasma; assay type: ADME, cell-free, Canis lupus familiaris; settings: read-out: PPB (converted)
[8] = molecular target: Urokinase-type plasminogen activator (Homo sapiens, UniProt P00749); experiment: Inhibition of human urokinase using pyro-Glu-Gly-Arg-pNA as substrate after 10 to 120 mins at 37 degC by spectrophotometric method; summary of the method: as §2
Coagulation factor XII = molecular target: T1, Coagulation factor XII (Homo sapiens, UniProt P00748); experiment: Inhibition of human coagulation factor 12a using H-(D)-CHT-Gly-Arg-pNA as substrate after 10 to 120 mins at 25 degC by spectrophotometric method
T1 sequence (P00748 whole entry): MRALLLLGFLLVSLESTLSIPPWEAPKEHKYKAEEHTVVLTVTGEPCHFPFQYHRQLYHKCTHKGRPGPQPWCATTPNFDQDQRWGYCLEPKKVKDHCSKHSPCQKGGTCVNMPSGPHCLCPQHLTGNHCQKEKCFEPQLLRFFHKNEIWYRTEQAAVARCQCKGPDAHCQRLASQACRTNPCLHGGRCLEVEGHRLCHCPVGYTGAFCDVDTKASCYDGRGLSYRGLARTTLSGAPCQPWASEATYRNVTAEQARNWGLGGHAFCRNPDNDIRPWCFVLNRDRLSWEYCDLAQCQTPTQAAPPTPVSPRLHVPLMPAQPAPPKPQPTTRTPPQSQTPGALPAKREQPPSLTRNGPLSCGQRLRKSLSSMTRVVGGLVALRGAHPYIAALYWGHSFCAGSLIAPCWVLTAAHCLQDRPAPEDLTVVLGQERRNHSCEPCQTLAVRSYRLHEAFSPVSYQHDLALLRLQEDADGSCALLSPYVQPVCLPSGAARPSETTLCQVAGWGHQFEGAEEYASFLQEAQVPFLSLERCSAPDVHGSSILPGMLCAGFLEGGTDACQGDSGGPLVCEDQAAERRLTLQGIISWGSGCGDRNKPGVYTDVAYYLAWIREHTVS

Plasma = experiment: Anticoagulant activity in human plasma assessed as concentration required to produce 50% increase in activated partial thromboplastin time; assay type: functional
Summary of the method: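 Citrated (one-tenth volume 0.11 M) plasma from healthy volunteers, spun 2,000 g 10 min, kept on ice; 10 mM DMSO stock diluted in plasma, up to 7 concentrations; aPTT on automated coagulometer, duplicates as mean ratio to baseline; EC1.5x (50% prolongation) by linear interpolation, as total plasma concentration.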

Coagulation factor X = Coagulation factor X (Homo sapiens, UniProt P00742); experiment: Inhibition of human coagulation factor 10a using N-benzoyl-Ile-Glu-(OH,OMe)-Gly-Arg-pNA as substrate after 10 to 120 mins at 37 degC by spectrophotometric method; summary of the method: as §2
Sequence of Coagulation factor X (P00742 41-179 limits assumed): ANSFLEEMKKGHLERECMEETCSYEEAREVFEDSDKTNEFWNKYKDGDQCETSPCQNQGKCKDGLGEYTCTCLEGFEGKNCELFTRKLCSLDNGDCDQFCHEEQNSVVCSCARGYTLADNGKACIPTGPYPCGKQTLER
Sequence of Coagulation factor X (P00742 235-488 limits assumed): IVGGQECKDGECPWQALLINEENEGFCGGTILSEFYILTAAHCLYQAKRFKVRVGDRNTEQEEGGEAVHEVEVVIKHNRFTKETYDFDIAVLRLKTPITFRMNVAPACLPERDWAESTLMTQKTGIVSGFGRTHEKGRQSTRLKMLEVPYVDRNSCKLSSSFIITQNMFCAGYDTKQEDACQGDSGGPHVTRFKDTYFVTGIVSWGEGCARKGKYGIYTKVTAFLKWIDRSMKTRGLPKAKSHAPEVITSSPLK

[9] = Inhibition of human trypsin using N-benzoyl-Ile-Glu-(OH,OMe)-Gly-Arg-pNA as substrate after 10 to 120 mins at 37 degC by spectrophotometric method; summary of the method: as §2
[10] = Half life in human liver microsomes; assay type: ADME, microsome
[11] = Half life in Beagle dog at 0.19 mg/kg, iv administered as 10 mins infusion or 0.32 mg/kg, po via gavage administered as cassette dose by LC-MS/MS method; assay type: ADME, organism-based, Canis lupus familiaris; settings: in vivo; summary of the method: as §1
Canis familiaris [12] = experiment: AUC in Beagle dog at 0.32 mg/kg, po administered via gavage as cassette dose by LC-MS/MS method; assay type: ADME, organism-based, Canis lupus familiaris; settings: in vivo; summary of the method: as §1
[13] = molecular target: Tissue-type plasminogen activator (Homo sapiens, UniProt P00750); experiment: Inhibition of human tissue plasminogen activator using methylsulfonyl-D-cyclohexylalanyl-GlyArg-pNA as substrate after 10 to 120 mins at 37 degC by spectrophotometric method; summary of the method: as §2
Sequence of Tissue-type plasminogen activator (P00750 whole entry): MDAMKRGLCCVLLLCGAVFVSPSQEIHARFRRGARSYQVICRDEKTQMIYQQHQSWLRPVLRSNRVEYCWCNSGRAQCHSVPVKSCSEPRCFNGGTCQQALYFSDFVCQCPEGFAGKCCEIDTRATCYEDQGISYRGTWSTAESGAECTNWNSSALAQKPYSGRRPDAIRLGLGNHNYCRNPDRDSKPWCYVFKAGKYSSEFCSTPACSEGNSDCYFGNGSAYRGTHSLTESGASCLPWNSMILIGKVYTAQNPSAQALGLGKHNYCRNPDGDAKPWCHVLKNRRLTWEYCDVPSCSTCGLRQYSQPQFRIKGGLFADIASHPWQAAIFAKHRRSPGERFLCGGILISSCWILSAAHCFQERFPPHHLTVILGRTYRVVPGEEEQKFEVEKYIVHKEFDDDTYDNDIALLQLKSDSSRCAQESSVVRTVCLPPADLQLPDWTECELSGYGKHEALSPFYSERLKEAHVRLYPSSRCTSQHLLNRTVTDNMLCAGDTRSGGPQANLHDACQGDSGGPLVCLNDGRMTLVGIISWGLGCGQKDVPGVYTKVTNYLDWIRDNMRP

Coagulation factor VII = molecular target: T2, Coagulation factor VII (Homo sapiens, UniProt P08709); experiment: Inhibition of human coagulation factor 7a using H-(D)-Ile-Pro-Arg-pNA as substrate after 10 to 120 mins at 25 degC by spectrophotometric method
T2 sequence (P08709 whole entry): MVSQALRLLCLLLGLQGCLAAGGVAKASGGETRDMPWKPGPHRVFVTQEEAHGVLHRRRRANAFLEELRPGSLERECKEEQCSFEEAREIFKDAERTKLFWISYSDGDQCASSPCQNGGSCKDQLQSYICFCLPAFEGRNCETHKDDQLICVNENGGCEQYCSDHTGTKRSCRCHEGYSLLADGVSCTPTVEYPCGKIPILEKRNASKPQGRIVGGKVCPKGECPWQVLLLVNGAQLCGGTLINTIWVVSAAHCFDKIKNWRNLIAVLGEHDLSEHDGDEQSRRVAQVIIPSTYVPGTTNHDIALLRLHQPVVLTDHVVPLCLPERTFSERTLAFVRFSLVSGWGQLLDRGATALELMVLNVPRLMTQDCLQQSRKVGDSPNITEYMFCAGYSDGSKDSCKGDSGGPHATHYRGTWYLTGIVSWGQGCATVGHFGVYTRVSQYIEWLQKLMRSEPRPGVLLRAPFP

Plasminogen = Plasminogen (Homo sapiens, UniProt P00747); experiment: Inhibition of human plasmin using H-(D)-Val-Leu-LyspNA as substrate after 10 to 120 mins at 37 degC by spectrophotometric method; summary of the method: as §2
Sequence of Plasminogen (P00747 97-580 limits assumed): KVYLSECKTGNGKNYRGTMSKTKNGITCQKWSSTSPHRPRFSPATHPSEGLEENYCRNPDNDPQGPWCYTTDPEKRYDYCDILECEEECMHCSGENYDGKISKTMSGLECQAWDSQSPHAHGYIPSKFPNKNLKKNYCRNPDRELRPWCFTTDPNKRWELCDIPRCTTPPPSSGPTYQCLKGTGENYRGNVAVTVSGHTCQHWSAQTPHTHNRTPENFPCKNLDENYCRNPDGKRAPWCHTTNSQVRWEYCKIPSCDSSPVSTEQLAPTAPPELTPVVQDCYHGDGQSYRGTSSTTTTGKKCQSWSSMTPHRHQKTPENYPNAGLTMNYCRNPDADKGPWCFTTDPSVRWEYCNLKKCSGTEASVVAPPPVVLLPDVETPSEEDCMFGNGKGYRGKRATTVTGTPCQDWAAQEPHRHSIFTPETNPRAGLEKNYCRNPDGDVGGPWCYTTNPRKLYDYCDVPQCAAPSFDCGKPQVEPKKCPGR
Sequence of Plasminogen (P00747 581-810 limits assumed): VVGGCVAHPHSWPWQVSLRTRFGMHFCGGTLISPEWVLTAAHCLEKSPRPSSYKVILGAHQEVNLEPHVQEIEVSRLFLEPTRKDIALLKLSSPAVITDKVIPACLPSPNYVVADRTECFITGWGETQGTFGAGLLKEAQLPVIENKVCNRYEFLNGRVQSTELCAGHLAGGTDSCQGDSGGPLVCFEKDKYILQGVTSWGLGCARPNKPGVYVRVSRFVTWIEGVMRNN

Plasma kallikrein = Plasma kallikrein (Homo sapiens, UniProt P03952); experiment: Inhibition of human plasma kallikrein using H-(D)-Pro-Phe-Arg-pNA as substrate after 10 to 120 mins at 37 degC by spectrophotometric method; summary of the method: as §2
Sequence of Plasma kallikrein (P03952 20-390 limits assumed): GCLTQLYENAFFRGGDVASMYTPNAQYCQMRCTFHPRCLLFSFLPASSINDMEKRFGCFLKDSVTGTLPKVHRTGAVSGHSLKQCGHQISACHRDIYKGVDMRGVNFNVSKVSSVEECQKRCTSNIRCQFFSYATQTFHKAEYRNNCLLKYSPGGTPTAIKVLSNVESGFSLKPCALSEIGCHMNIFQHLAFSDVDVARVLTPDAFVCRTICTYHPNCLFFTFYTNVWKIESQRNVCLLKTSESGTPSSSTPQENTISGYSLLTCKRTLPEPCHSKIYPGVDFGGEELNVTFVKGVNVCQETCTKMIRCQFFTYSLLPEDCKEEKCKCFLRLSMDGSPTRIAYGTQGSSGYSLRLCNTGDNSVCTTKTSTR
Sequence of Plasma kallikrein (P03952 391-638 limits assumed): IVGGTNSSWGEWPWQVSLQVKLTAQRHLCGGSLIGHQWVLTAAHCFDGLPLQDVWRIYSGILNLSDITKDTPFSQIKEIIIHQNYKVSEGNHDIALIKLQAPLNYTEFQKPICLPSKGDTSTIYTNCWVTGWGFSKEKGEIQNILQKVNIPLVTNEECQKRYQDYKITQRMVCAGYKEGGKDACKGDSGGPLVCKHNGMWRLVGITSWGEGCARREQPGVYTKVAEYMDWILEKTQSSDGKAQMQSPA

[14] = Inhibition of human chymotrypsin using MeO-SucArg-Pro-Tyr-pNA as substrate after 10 to 120 mins at 37 degC by spectrophotometric method; summary of the method: as §2
Coagulation factor IX = Coagulation factor IX (Homo sapiens, UniProt P00740); experiment: Inhibition of human coagulation factor 9a using methylsulfonyl-D-cyclohexylglycyl-Gly-Arg-AMC as substrate after 10 to 120 mins at 37 degC by spectrophotometric method; summary of the method: as §2
Sequence of Coagulation factor IX (P00740 47-191 limits assumed): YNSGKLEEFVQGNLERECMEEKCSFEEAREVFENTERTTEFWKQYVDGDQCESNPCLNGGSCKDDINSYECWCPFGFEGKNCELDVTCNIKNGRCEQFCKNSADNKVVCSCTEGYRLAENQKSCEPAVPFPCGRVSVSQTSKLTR
Sequence of Coagulation factor IX (P00740 227-461 limits assumed): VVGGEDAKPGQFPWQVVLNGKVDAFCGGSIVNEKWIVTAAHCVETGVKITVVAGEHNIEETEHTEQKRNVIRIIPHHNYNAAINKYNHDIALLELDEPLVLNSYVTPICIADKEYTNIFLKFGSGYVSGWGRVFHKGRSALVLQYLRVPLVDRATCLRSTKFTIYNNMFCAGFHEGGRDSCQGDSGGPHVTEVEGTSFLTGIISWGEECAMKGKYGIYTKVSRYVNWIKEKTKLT

Prothrombin = Prothrombin (Homo sapiens, UniProt P00734); experiment: Inhibition of human thrombin using pyroGlu-Pro-Arg-pNA as substrate after 10 to 120 mins at 37 degC by spectrophotometric method; summary of the method: as §2
[15] = Volume of distribution at steady state in Beagle dog at 0.19 mg/kg, iv administered as 10 mins infusion or 0.32 mg/kg, po via gavage administered as cassette dose by LC-MS/MS method; assay type: ADME, organism-based, Canis lupus familiaris; settings: in vivo, read-out: Vdss; summary of the method: as §1
Canis familiaris [16] = experiment: Oral bioavailability in Beagle dog at 0.32 mg/kg administered via gavage as cassette dose by LC-MS/MS method; assay type: ADME, organism-based, Canis lupus familiaris; settings: in vivo; summary of the method: as §1
[17] = Permeability from apical to basolateral side in human Caco2 cells; assay type: ADME, cell-based; settings: Caco-2, read-out: permeability
Canis familiaris [18] = experiment: Oral bioavailability in Beagle dog at 0.23 mg/kg administered via gavage as cassette dose by LC-MS/MS method; assay type: ADME, organism-based, Canis lupus familiaris; settings: in vivo; summary of the method: as §1
[19] = Half life in Beagle dog at 0.2 mg/kg, iv administered as 10 mins infusion or 0.23 mg/kg, po via gavage administered as cassette dose by LC-MS/MS method; assay type: ADME, organism-based, Canis lupus familiaris; settings: in vivo; summary of the method: as §1
[20] = Volume of distribution at steady state in Beagle dog at 0.2 mg/kg, iv administered as 10 mins infusion or 0.23 mg/kg, po via gavage administered as cassette dose by LC-MS/MS method; assay type: ADME, organism-based, Canis lupus familiaris; settings: in vivo, read-out: Vdss; summary of the method: as §1
Canis familiaris [21] = experiment: AUC in Beagle dog at 0.23 mg/kg, po administered via gavage as cassette dose by LC-MS/MS method; assay type: ADME, organism-based, Canis lupus familiaris; settings: in vivo; summary of the method: as §1
Canis familiaris [22] = experiment: Half life in Beagle dog at 0.2 mg/kg, iv administered as 10 mins infusion or 0.35 mg/kg, po via gavage administered as cassette dose by LC-MS/MS method; assay type: ADME, organism-based, Canis lupus familiaris; settings: in vivo; summary of the method: as §1
Canis familiaris [23] = experiment: Volume of distribution at steady state in Beagle dog at 0.2 mg/kg, iv administered as 10 mins infusion or 0.35 mg/kg, po via gavage administered as cassette dose by LC-MS/MS method; assay type: ADME, organism-based, Canis lupus familiaris; settings: in vivo; summary of the method: as §1
[24] = Oral bioavailability in Beagle dog at 0.35 mg/kg administered via gavage as cassette dose by LC-MS/MS method; assay type: ADME, organism-based, Canis lupus familiaris; settings: in vivo; summary of the method: as §1

SMILES | half-life [2] | pKi (Coagulation factor XI) | pKi [6] | fraction unbound [7] | pKi [8] | pKi (Coagulation factor XII) | EC1.5 (Plasma) | pKi (Coagulation factor X) | pKi [9] | half-life [10] | pKi [13] | pKi (Coagulation factor VII) | pKi (Plasminogen) | pKi (Plasma kallikrein) | pKi [14] | pKi (Coagulation factor IX) | pKi (Prothrombin) | Papp A→B [17] | also measured
COC(=O)Nc1ccc2c(c1)OCCCCCC[C@H](NC(=O)/C=C/c1cc(Cl)ccc1-n1cnnn1)c1nc-2c[nH]1 | 1.47 h | 6.80 |  |  |  |  |  |  |  |  |  |  |  |  |  |  |  |  | Vd [1]: 2.2 L/kg; F (Canis familiaris [3]): 17%; half-life [4]: 2.1 h; AUC (Canis familiaris [5]): 119 nM·h
COC(=O)Nc1ccc2c(c1)NC(=O)CC/C=C/C[C@H](NC(=O)/C=C/c1cc(Cl)ccc1-n1cnnn1)c1nc-2c[nH]1 | > 2 h |  | < 4.67 | 0.085 | 5.30 | < 5.52 | 0.27 µM | < 4.88 | 5.82 | 0.683 h | < 5.21 | 5.78 | < 4.85 | 7.80 | 5.82 | < 4.57 | < 4.94 | < 15 nm/s | half-life [11]: 1.2 h; AUC (Canis familiaris [12]): 2.5 nM·h; Vd [15]: 1.8 L/kg; F (Canis familiaris [16]): 1%
COC(=O)Nc1ccc2c(c1)NC(=O)CCCC[C@H](NC(=O)/C=C/c1cc(Cl)ccc1-n1cnnn1)c1nc-2c[nH]1 | > 2 h | 9.00 | < 4.67 | 0.098 | < 4.82 | < 5.52 | 0.3 µM | < 4.88 | 5.08 | 1.5 h | < 5.21 | 5.50 | < 4.82 | 7.15 | 5.40 | < 4.57 | < 4.94 |  | F (Canis familiaris [18]): 6%; half-life [19]: 1 h; Vd [20]: 0.8 L/kg; AUC (Canis familiaris [21]): 21 nM·h
COC(=O)Nc1ccc2c(c1)NC(=O)CCCCC[C@H](NC(=O)/C=C/c1cc(Cl)ccc1-n1cnnn1)c1nc-2c[nH]1 | > 2 h | 8.49 |  | 0.066 |  |  | 1.2 µM |  |  | 0.567 h |  |  |  |  |  |  |  | < 15 nm/s | t1/2 (Canis familiaris [22]): 1.1 h; Vdss (Canis familiaris [23]): 3.9 L/kg; bioavailability [24]: 0%
